Measurements from ChEMBL document CHEMBL5352462, “Resveratrol derivatives: Synthesis and their biological activities” (Eur J Med Chem, 2023).
One block for each compound: values may come before it.

How the values were obtained:
HT-29 = test: Cytotoxicity against human HT-29 cells incubated for 24 hrs by MTT assay; assay type: functional, cell-based; conditions: HT-29, 24 h
How it was run: (§1)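 Cells plated at 1.5 × 10⁵ per well, allowed to adhere overnight, medium refreshed, then treated at 10, 50 and 100 μM for 24 h; DMSO vehicle controls (<0.1%). Medium replaced after 72 h. MTT at 5 mg/mL in PBS added, 3 h at 37 °C in 5% CO₂; formazan dissolved in DMSO, absorbance read at 550 nm. IC50 from dose-response curves, mean ± SE of three independent experiments.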

[1] = Lipophilicity, logP of compound; assay type: physicochemical; conditions: octanol/water
How it was run: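 Log P calculated in silico, not measured experimentally.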

MIA PaCa-2 = test: Cytotoxicity against human MIA PaCa-2 cells incubated for 24 hrs by MTT assay; assay type: functional, cell-based; conditions: MIA PaCa-2, 24 h; how it was run: as §1
[2] = molecular target: Microtubule-associated protein tau (Homo sapiens) (UniProt P10636); test: Inhibition of Tau in human Huh-7 cells at 40 uM relative to control; assay type: cell-based
[3] = molecular target: Calcitonin gene-related peptide type 1 receptor (Homo sapiens) (UniProt Q16602); test: Inhibition of human CGRP1 at 30 uM relative to control
HCT-116 [4] = test: Cytotoxicity against HCT-116 cell expressing KRAS assessed as growth inhibition by measuring synthetic lethality at 2 uM relative to control; assay type: functional; conditions: Homo sapiens
HCT cell line [5] = test: Cytotoxicity against HCT cell expressing KRAS assessed as growth inhibition by measuring synthetic lethality at 0.2 uM relative to control; assay type: functional; conditions: Homo sapiens
HCT-116 [6] = test: Cytotoxicity against HCT-116 cell expressing KRAS assessed as growth inhibition by measuring synthetic lethality at 20 uM relative to control; assay type: functional; conditions: Homo sapiens
HCT cell line [7] = test: Cytotoxicity against HCT cell expressing KRAS assessed as growth inhibition by measuring synthetic lethality at 20 uM relative to control; assay type: functional; conditions: Homo sapiens
COLO 320 [8] = test: Cytotoxicity against human COLO 320 cell expressing KRAS assessed as growth inhibition by measuring synthetic lethality at 2 uM relative to control; assay type: functional
SNU-C1 [9] = test: Cytotoxicity against human SNU-C1 cell expressing KRAS assessed as growth inhibition by measuring synthetic lethality at 2 uM relative to control; assay type: functional
RKO = test: Cytotoxicity against human RKO cell expressing KRAS assessed as growth inhibition by measuring synthetic lethality at 0.2 uM relative to control; assay type: functional
[10] = molecular target: Calcitonin gene-related peptide type 1 receptor (Homo sapiens, UniProt O60894+Q16602); test: Inhibition of human CGRP1
HCT cell line [11] = test: Cytotoxicity against HCT cell expressing KRAS assessed as growth inhibition by measuring synthetic lethality at 2 uM relative to control; assay type: functional; conditions: Homo sapiens
COLO 320 [12] = test: Cytotoxicity against human COLO 320 cell expressing KRAS assessed as growth inhibition by measuring synthetic lethality at 20 uM relative to control; assay type: functional
SNU-C1 [13] = test: Cytotoxicity against human SNU-C1 cell expressing KRAS assessed as growth inhibition by measuring synthetic lethality at 0.2 uM relative to control; assay type: functional
COLO 320 [14] = test: Cytotoxicity against human COLO 320 cell expressing KRAS assessed as growth inhibition by measuring synthetic lethality at 0.2 uM relative to control; assay type: functional
SNU-C1 [15] = test: Cytotoxicity against human SNU-C1 cell expressing KRAS assessed as growth inhibition by measuring synthetic lethality at 20 uM relative to control; assay type: functional

Chain of Calcitonin gene-related peptide type 1 receptor (Homo sapiens) (Q16602 whole entry): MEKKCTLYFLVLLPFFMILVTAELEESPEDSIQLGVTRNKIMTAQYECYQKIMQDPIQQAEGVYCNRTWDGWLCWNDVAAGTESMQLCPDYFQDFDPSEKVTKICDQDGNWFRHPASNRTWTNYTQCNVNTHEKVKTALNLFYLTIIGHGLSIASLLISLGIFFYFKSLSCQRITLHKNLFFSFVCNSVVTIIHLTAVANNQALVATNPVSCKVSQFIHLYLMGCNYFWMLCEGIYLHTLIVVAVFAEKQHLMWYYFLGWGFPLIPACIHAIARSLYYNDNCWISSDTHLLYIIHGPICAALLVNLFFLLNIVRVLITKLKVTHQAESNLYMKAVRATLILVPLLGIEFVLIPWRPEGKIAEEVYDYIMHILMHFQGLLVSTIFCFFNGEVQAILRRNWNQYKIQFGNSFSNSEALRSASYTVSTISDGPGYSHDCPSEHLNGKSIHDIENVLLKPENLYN
Chain of Microtubule-associated protein tau (Homo sapiens) (P10636 whole entry): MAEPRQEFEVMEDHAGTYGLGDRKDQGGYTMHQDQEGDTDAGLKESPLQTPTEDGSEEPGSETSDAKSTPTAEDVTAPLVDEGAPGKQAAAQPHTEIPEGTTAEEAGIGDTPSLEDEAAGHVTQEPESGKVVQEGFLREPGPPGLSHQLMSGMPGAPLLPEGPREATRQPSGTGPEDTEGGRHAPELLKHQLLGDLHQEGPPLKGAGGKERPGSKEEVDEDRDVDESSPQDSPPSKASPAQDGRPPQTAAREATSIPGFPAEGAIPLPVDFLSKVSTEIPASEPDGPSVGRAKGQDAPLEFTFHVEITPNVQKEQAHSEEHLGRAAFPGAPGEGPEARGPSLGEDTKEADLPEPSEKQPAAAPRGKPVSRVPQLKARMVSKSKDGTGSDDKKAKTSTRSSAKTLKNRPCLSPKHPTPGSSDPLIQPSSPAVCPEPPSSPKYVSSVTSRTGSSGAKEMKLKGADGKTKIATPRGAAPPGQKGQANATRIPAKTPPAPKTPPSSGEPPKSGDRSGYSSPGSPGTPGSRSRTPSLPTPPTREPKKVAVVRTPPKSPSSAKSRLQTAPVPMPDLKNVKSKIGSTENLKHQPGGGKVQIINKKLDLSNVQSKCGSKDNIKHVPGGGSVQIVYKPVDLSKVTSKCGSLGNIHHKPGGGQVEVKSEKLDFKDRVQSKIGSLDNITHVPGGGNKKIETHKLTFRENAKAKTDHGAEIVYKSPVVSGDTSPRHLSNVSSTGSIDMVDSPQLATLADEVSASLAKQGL
Chain of Calcitonin gene-related peptide type 1 receptor (Q16602 whole entry, one chain of several): as the sequence (Q16602 whole entry) above

- logP [1]: 2.29
Structure (SMILES): OCCOc1ccc(/C=C/c2cc(OCCO)cc(OCCO)c2)cc1
- IC50 (HT-29): 23 µM
- IC50 (MIA PaCa-2): 79 µM

- logP [1]: 2.28
Structure (SMILES): Oc1ccc(/C=C/c2cc(O)c(O)c(O)c2)c(O)c1
- IC50 (HT-29): 78 µM
- IC50 (MIA PaCa-2): 96 µM

Structure (SMILES): Oc1ccc(/C=C/c2cc(O)cc(O)c2)cc1 [RESVERATROL]
- inhibition [2]: 21.3%
- IC50 (HT-29): 78 µM
- IC50 (MIA PaCa-2): 132 µM
- inhibition [3]: 2.3%

- inhibition [2]: 58%
- logP [1]: 2.61
- IC50 [10]: 2.41 µM
- inhibition [3]: 54.2%
Structure (SMILES): COc1cc(-c2cc3ccc(O)cc3o2)cc(OC)c1OC
- inhibition at 2 µM (HCT-116 [4]): 6.3%
- inhibition at 0.2 µM (HCT cell line [5]): 0%
- inhibition at 20 µM (HCT-116 [6]): 87.4%
- inhibition at 20 µM (HCT cell line [7]): 0%
- inhibition at 2 µM (COLO 320 [8]): 4.4%
- inhibition at 2 µM (SNU-C1 [9]): 8.7%
- IC50 (HT-29): 14 µM
- inhibition at 0.2 µM (RKO): 0%
- inhibition at 2 µM (HCT cell line [11]): 0.5%
- inhibition at 20 µM (COLO 320 [12]): 0%
- inhibition at 0.2 µM (SNU-C1 [13]): 8.7%
- inhibition at 0.2 µM (COLO 320 [14]): 0%
- inhibition at 20 µM (SNU-C1 [15]): 14.9%

- logP [1]: 2.93
Structure (SMILES): COc1ccc(-c2cc3cc(OC)cc(OC)c3[nH]2)cc1
- IC50 (HT-29): 211 µM

- logP [1]: 3.59
Structure (SMILES): COc1ccc(/C=C/c2cc(OC)c(OC)c(OC)c2)c(OC)c1
- IC50 (HT-29): 12 µM
- IC50 (MIA PaCa-2): 28 µM

- logP [1]: 2.21
Structure (SMILES): Oc1cc(O)cc(-c2cc3ccc(O)cc3o2)c1 [MORACIN M]
- IC50 (HT-29): 73 µM

- logP [1]: 2.74
Structure (SMILES): COc1cc(OC)cc(-c2cc3ccc(O)cc3o2)c1
- IC50 (HT-29): 19 µM

- logP [1]: > 11.2
Structure (SMILES): CCCCCCCCCCCC(=O)Oc1ccc(C=Cc2cc(OC(=O)CCCCCCCCCCC)cc(OC(=O)CCCCCCCCCCC)c2)cc1
- IC50 (HT-29): 134 µM
- IC50 (MIA PaCa-2): 198 µM

Structure (SMILES): COc1ccc(/C=C/c2cc(OC)cc(OC)c2)cc1 [TRISMETHOXYRESVERATROL]
- logP [1]: 3.85
- IC50 (MIA PaCa-2): 35 µM

- logP [1]: 1.82
- IC50 [10]: 2.77 µM
- inhibition [3]: 59.9%
Structure (SMILES): Oc1ccc2cc(-c3cc(O)c(O)c(O)c3)oc2c1
- inhibition at 2 µM (HCT-116 [4]): 33%
- inhibition at 0.2 µM (HCT cell line [5]): 15.6%
- inhibition at 20 µM (HCT-116 [6]): 85.9%
- inhibition at 20 µM (HCT cell line [7]): 0%
- inhibition at 2 µM (COLO 320 [8]): 0%
- inhibition at 2 µM (SNU-C1 [9]): 3.1%
- IC50 (HT-29): 56 µM
- inhibition at 0.2 µM (RKO): 2.7%
- inhibition at 2 µM (HCT cell line [11]): 0.5%
- inhibition at 20 µM (COLO 320 [12]): 0%
- inhibition at 0.2 µM (SNU-C1 [13]): 5.8%
- inhibition at 0.2 µM (COLO 320 [14]): 0%
- inhibition at 20 µM (SNU-C1 [15]): 11.2%

- logP [1]: 2.66
Structure (SMILES): COc1ccc(OC)c(-c2cc3ccc(O)cc3[nH]2)c1
- inhibition at 2 µM (HCT-116 [4]): 0%
- inhibition at 0.2 µM (HCT cell line [5]): 0%
- inhibition at 20 µM (HCT-116 [6]): 0%
- inhibition at 20 µM (HCT cell line [7]): 6.3%
- inhibition at 2 µM (COLO 320 [8]): 0%
- inhibition at 2 µM (SNU-C1 [9]): 0%
- IC50 (HT-29): 10 µM
- inhibition at 0.2 µM (RKO): 9.4%
- inhibition at 2 µM (HCT cell line [11]): 0%
- inhibition at 20 µM (COLO 320 [12]): 55.3%
- inhibition at 0.2 µM (SNU-C1 [13]): 0%
- inhibition at 0.2 µM (COLO 320 [14]): 0%
- inhibition at 20 µM (SNU-C1 [15]): 30.3%

- logP [1]: 4.15
Structure (SMILES): COc1ccc(-c2cc3cc(C)cc(C)c3[nH]2)cc1
- IC50 (HT-29): 331 µM

- logP [1]: 5.15
Structure (SMILES): COc1ccc(OC)c(-c2cc3ccc(OCc4ccccc4)cc3[nH]2)c1
- inhibition at 2 µM (HCT-116 [4]): 45.6%
- inhibition at 0.2 µM (HCT cell line [5]): 0%
- inhibition at 20 µM (HCT-116 [6]): 89.7%
- inhibition at 20 µM (HCT cell line [7]): 48.9%
- inhibition at 2 µM (COLO 320 [8]): 0%
- inhibition at 2 µM (SNU-C1 [9]): 13.9%
- IC50 (HT-29): 239 µM
- inhibition at 0.2 µM (RKO): 77.3%
- inhibition at 2 µM (HCT cell line [11]): 6.9%
- inhibition at 20 µM (COLO 320 [12]): 0%
- inhibition at 0.2 µM (SNU-C1 [13]): 7.4%
- inhibition at 0.2 µM (COLO 320 [14]): 0%
- inhibition at 20 µM (SNU-C1 [15]): 44.5%

- logP [1]: 8.76
Structure (SMILES): CC(C)(C)C(=O)Oc1ccc(/C=C/c2cc(OC(=O)C(C)(C)C)cc(OC(=O)C(C)(C)C)c2)cc1
- IC50 (HT-29): 56 µM
- IC50 (MIA PaCa-2): 39 µM
